Data as given in ChEMBL document CHEMBL3526142, “Biotransformation of a novel antimitotic agent, I-387, by mouse, rat, dog, monkey, and human liver microsomes and in vivo pharmacokinetics in mice” (Drug Metab Dispos, 2011).

Assays:
[1] = Retention time of the compound at 0.5 uM by LC-MS/MS analysis; assay type: physicochemical
In short: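 After a 2 h incubation at 37°C with liver microsomes (1 mg/ml protein, 3 mM NADPH, 0.5 μM substrate, pH 7.4 phosphate buffer), samples were quenched with acetonitrile and centrifuged. Supernatant separated on a C18 column (15 min run, linear gradient 100% A to 100% B over 7 min) with LC-MS/MS ion trap detection.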

[2] = test system: Liver microsome; experiment: Drug level in rat liver microsomes assessed as compound retention time treated with 0.5 uM I-387 after 2 hrs by LC-MS/MS analysis; assay type: ADME
In short: (§1)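 Pooled liver microsomes (1 mg/ml protein) incubated with 0.5 µM substrate and 3 mM NADPH in 65 mM potassium phosphate, pH 7.4, 1% methanol, at 37°C for 2 h. Stopped with ice-cold acetonitrile containing internal standard, centrifuged. Supernatant analysed by LC-MS/MS on a C18 column, 15-min gradient, with product ion scans for metabolite identification.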

[3] = test system: Liver microsome; experiment: Drug level in dog liver microsomes assessed as compound retention time treated with 0.5 uM I-387 after 2 hrs by LC-MS/MS analysis; assay type: ADME, Canis lupus familiaris; in short: as §1
[4] = test system: Liver; experiment: Drug level in mouse liver microsomes assessed as compound retention time treated with 0.5 uM I-387 after 2 hrs by LC-MS/MS analysis; assay type: ADME; in short: as §1
[5] = Drug level in monkey liver microsomes assessed as compound retention time treated with 0.5 uM I-387 after 2 hrs by LC-MS/MS analysis; assay type: ADME, Macaca mulatta; details: rhesus monkey; in short: as §1
[6] = test system: Liver microsome; experiment: Drug level in human liver microsomes assessed as compound retention time treated with 0.5 uM I-387 after 2 hrs by LC-MS/MS analysis; assay type: ADME; in short: as §1

COc1cc(C(O)c2cccc(-c3cc4ccccc4[nH]3)c2)cc(OC)c1OC (stereo unspecified)
metabolite_detected: Drug metabolism [2] | Drug metabolism [3] | Drug metabolism [4] | Drug metabolism [5] | Drug metabolism [6]
10.5 min: Retention_time [1]
